Data: ChEMBL document CHEMBL2177098, “Synthesis and evaluation of novel ¹⁸F labeled 2-pyridinylbenzoxazole and 2-pyridinylbenzothiazole derivatives as ligands for positron emission tomography (PET) imaging of β-amyloid plaques” (J Med Chem, 2012)
The source made the active and inactive calls. No cut-off for these calls is given here.

Legend:
Mus musculus [1] = species on record: Mus musculus; test: Binding affinity to amyloid beta plaques in transgenic C57BL6 mouse hippocampus expressing APP Swedish mutant/PSEN1 at 370 KBq/100 ul after 1 hr by autoradiographic analysis; assay type: tissue-based; conditions: tested as the 18F-labelled form
Procedure, shortened: (§1)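 Paraffin brain sections from 12-month-old Tg mice (C57BL6, APPswe/PSEN1) and age-matched controls, deparaffinized through xylene and graded ethanol, then PBS (0.2 M, pH 7.4) 30 min. Incubated with 18F tracer (370 KBq per 100 μL) 1 h at room temperature, washed in 40% EtOH, rinsed in water, then phosphor plate exposure 2 h. The same sections were afterwards stained with 0.125% thioflavin S in 10% EtOH for 3 min and washed in 40% EtOH.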

Mus musculus [2] = species on record: Mus musculus; test: Binding affinity to amyloid beta plaques in transgenic C57BL6 mouse hippocampus expressing APP Swedish mutant/PSEN1 at 370 KBq/100 ul after 1 hr by thioflavinS-staining method; assay type: tissue-based; conditions: tested as the 18F-labelled form; procedure, shortened: as §1
[3] = Displacement of [125I]-IMPY from amyloid beta (1 to 42) fibrils after 2 hrs by gamma-counting analysis
Procedure, shortened: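 Competition binding with aggregated Aβ1-42 fibrils and [125I]IMPY (60000−100000 cpm/100 μL) in 0.05% BSA (1 mL total); inhibitors 10⁻⁴−10^−8.5 M in ethanol. Incubated 37 °C for 2 h, then GF/B vacuum filtration with PBS (0.02 M, pH 7.4) washes and γ counting. Three repeats; IC50 converted to Ki by Cheng−Prusoff.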

[4] = biological target: Amyloid-beta precursor protein (Homo sapiens) (UniProt P05067); test: Binding affinity to amyloid beta plaques in Alzheimer patient brain at 370 KBq/100 ul after 1 hr by autoradiographic analysis; conditions: tested as the 18F-labelled form
Mus musculus [5] = species on record: Mus musculus; test: Binding affinity to amyloid beta plaques in transgenic C57BL6 mouse cortex expressing APP Swedish mutant/PSEN1 at 370 KBq/100 ul after 1 hr by autoradiographic analysis; conditions: tested as the 18F-labelled form; procedure, shortened: as §1
Mus musculus [6] = species on record: Mus musculus; test: Binding affinity to amyloid beta plaques in transgenic C57BL6 mouse cortex expressing APP Swedish mutant/PSEN1 at 370 KBq/100 ul after 1 hr by thioflavinS-staining method; conditions: tested as the 18F-labelled form; procedure, shortened: as §1

Amyloid-beta precursor protein (Homo sapiens), sequence (P05067 whole entry): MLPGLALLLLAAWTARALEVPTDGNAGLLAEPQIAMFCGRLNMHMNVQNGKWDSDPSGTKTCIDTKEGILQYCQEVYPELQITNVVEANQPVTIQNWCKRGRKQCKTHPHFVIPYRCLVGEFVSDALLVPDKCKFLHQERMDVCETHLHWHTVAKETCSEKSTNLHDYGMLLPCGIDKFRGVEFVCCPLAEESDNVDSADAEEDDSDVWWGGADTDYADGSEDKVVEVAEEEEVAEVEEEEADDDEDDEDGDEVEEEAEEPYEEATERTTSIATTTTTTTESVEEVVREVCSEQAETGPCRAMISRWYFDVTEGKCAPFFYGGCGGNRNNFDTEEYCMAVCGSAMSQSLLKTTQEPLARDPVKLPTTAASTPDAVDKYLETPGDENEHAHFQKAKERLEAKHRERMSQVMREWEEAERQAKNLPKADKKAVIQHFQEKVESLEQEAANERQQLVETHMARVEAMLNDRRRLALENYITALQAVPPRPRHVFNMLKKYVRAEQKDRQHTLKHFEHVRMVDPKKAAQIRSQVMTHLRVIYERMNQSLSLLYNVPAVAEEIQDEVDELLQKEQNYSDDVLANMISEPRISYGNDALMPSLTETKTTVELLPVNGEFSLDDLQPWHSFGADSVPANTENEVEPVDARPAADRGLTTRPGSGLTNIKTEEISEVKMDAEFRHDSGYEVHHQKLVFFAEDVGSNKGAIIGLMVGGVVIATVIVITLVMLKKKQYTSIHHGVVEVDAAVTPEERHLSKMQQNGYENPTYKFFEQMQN

Activity (Mus musculus [1]): Active
Activity (Mus musculus [2]): Active
Ki [3]: 76.9 nM
Activity [4]: Active
Activity (Mus musculus [5]): Active
Activity (Mus musculus [6]): Active
SMILES: CNc1ccc(-c2nc3cc(OCCOCCOCCF)ccc3o2)cn1
